Results taken from ChEMBL document CHEMBL1135640, “Synthesis and antitumor activity of new derivatives of xanthen-9-one-4-acetic acid” (J Med Chem, 2002).

Columns and labels:
C13 [1] = experiment: In vitro cytotoxicity against C13 tumor cell line; Not detected; type: functional, cell-based, Homo sapiens
Summary of the method: (§1)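 Cisplatin-resistant C13* human ovarian adenocarcinoma cells, kept in RPMI 1640 with 10% heat-inactivated FCS and 2 mM L-glutamine, seeded and treated 24 h later with graded concentrations for 24 h. Viability by MTT (4 h, 37 °C; DMSO solubilization; 570 nm, reference 630 nm). IC50 with 95% confidence limits by Litchfield–Wilcoxon; three experiments in triplicate.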

[2] = Compound was tested for toxicity induced in human monocyte
Summary of the method: (§2)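 Adherent human peripheral blood mononuclear cells (Ficoll-isolated, 2 h adhesion at 37 °C, nonadherent cells washed off) exposed 24 h to 25, 50, 100 μM test agent, triplicate wells per dose. Medium then replaced with C13* ovarian carcinoma cells (2 × 10³/well), cocultured 24 h, lysis read by MTT. IC50 with 95% confidence limits by Litchfield–Wilcoxon; three experiments in triplicate.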

[3] = Compound was tested for toxicity induced in murine macrophage; conditions: Mus musculus
Summary of the method: (§3)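 Resident mouse peritoneal cells recovered by PBS–heparin (10 U/mL) lavage, adhered 2 h at 37 °C in RPMI 1640 + 5% FCS. Macrophages plated at 1 × 10⁴/well with graded drug concentrations for 24 h (triplicate wells). C13* cells (2 × 10³/well) then added, cocultured 24 h, MTT read-out. Specific cytotoxicity = [OD(macrophages+C13*) − OD(macrophages)]/OD(C13*). IC50 with 95% limits by Litchfield–Wilcoxon.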

Homo sapiens = organism: Homo sapiens; experiment: Potency ratio as the ratio of IC50 of DMXXA against human monocytes to that of the IC50 against human monocytes.; type: ADME
Mus musculus = organism: Mus musculus; experiment: Potency ratio as the ratio of IC50 of DMXXA against murine macrophages to that of the IC50 against murine macrophages; type: ADME
[4] = Potency ratio against macrophages.; type: ADME
C13 [5] = experiment: In vitro cytotoxicity against C13 tumor cell line; type: functional, cell-based; conditions: Homo sapiens; summary of the method: as §1
[6] = Compound was tested for toxicity induced in human monocyte; b indicates Not detected; summary of the method: as §2
[7] = Compound was tested for toxicity induced in murine macrophage; b indicates Not detected; conditions: mouse; summary of the method: as §3

CC1(C)CCc2c(ccc3c(=O)c4cccc(CC(=O)O)c4oc23)O1
IC50 (C13 [1]): Not detected | IC50 [2]: 108 µM | IC50 [3]: 71.5 µM | Potency ratio (Homo sapiens): 1.2 | Potency ratio (Mus musculus): 2.9 | Potency ratio [4]: 0.7

C#CCOc1ccc2c(=O)c3cccc(CC(=O)OC)c3oc2c1C
IC50 (C13 [5]): 410 µM | IC50 [6]: Not detected | IC50 [3]: 372 µM | Potency ratio (Mus musculus): 0.6

C=CCOc1ccc2c(=O)c3cccc(CC(=O)OC)c3oc2c1
IC50 (C13 [5]): 509 µM | IC50 [2]: 114 µM | IC50 [3]: 61.6 µM | Potency ratio (Homo sapiens): 0.8 | Potency ratio (Mus musculus): 3.4 | Potency ratio [4]: 0.5

COC(=O)Cc1cccc2c(=O)c3ccc4c(c3oc12)C=CC(C)(C)O4
IC50 (C13 [1]): Not detected | IC50 [2]: 53.5 µM | IC50 [3]: 30.5 µM | Potency ratio (Homo sapiens): 2.5 | Potency ratio (Mus musculus): 6.9 | Potency ratio [4]: 0.6

COC(=O)Cc1cccc2c(=O)c3ccc4oc(C)cc4c3oc12
IC50 (C13 [1]): Not detected | IC50 [6]: Not detected | IC50 [3]: 80.9 µM | Potency ratio (Mus musculus): 2.6

COC(=O)Cc1cccc2c(=O)c3ccc4c(c3oc12)CC(C)O4 (stereo not drawn)
IC50 (C13 [1]): Not detected | IC50 [2]: 67.3 µM | IC50 [3]: 82.8 µM | Potency ratio (Homo sapiens): 2 | Potency ratio (Mus musculus): 2.5 | Potency ratio [4]: 1.2

C=C(C)COc1ccc2c(=O)c3cccc(CC(=O)OC)c3oc2c1C
IC50 (C13 [5]): 488 µM | IC50 [2]: 84.6 µM | Potency ratio [7]: Not detected

C=CCOc1ccc2c(=O)c3cccc(CC(=O)O)c3oc2c1
IC50 (C13 [5]): 510 µM | IC50 [6]: Not detected | IC50 [3]: 218 µM | Potency ratio (Mus musculus): 1

C=C(C)COc1ccc2c(=O)c3cccc(CC(=O)O)c3oc2c1C
IC50 (C13 [5]): 443 µM | IC50 [2]: 86.2 µM | IC50 [3]: 77.3 µM | Potency ratio (Homo sapiens): 1.6 | Potency ratio (Mus musculus): 2.7 | Potency ratio [4]: 0.9

CC1(C)C=Cc2c(ccc3c(=O)c4cccc(CC(=O)O)c4oc23)O1
IC50 (C13 [5]): 726 µM | IC50 [2]: 259 µM | IC50 [3]: 45.1 µM | Potency ratio (Homo sapiens): 0.5 | Potency ratio (Mus musculus): 4.7 | Potency ratio [4]: 0.2

Cc1cc2c(ccc3c(=O)c4cccc(CC(=O)O)c4oc32)o1
IC50 (C13 [1]): Not detected | IC50 [6]: Not detected | IC50 [3]: 42 µM | Potency ratio (Mus musculus): 5

CC1Cc2c(ccc3c(=O)c4cccc(CC(=O)O)c4oc23)O1 (stereo not drawn)
IC50 (C13 [5]): 711 µM | IC50 [2]: 178 µM | IC50 [3]: 157 µM | Potency ratio (Homo sapiens): 0.7 | Potency ratio (Mus musculus): 1.3 | Potency ratio [4]: 0.9

CC1(C)Cc2c(ccc3c(=O)c4cccc(CC(=O)O)c4oc23)O1
IC50 (C13 [5]): 604 µM | IC50 [2]: 172 µM | IC50 [3]: 220 µM | Potency ratio (Homo sapiens): 0.8 | Potency ratio (Mus musculus): 0.9 | Potency ratio [4]: 1.3

COC(=O)Cc1cccc2c(=O)c3ccc4c(c3oc12)CC(C)(C)O4
IC50 (C13 [5]): 549 µM | IC50 [2]: 73.7 µM | IC50 [3]: 201 µM | Potency ratio (Homo sapiens): 1.8 | Potency ratio (Mus musculus): 1 | Potency ratio [4]: 2.7

Cc1ccc2c(=O)c3cccc(CC(=O)O)c3oc2c1C [VADIMEZAN]
IC50 (C13 [5]): 615 µM | IC50 [2]: 135 µM | IC50 [3]: 211 µM

COC(=O)Cc1cccc2c(=O)c3ccc(OCC=C(C)C)c(C)c3oc12
IC50 (C13 [5]): 702 µM | IC50 [2]: 73.6 µM | IC50 [3]: 224 µM | Potency ratio (Homo sapiens): 1.8 | Potency ratio (Mus musculus): 1 | Potency ratio [4]: 3

CC(C)=CCOc1ccc2c(=O)c3cccc(CC(=O)O)c3oc2c1
IC50 (C13 [5]): 626 µM | IC50 [2]: 64.2 µM | IC50 [3]: 264 µM | Potency ratio (Homo sapiens): 2.1 | Potency ratio (Mus musculus): 0.8 | Potency ratio [4]: 4.1
